# Compound activity deposited in PubChem by several laboratories.
# Compounds with a hit are over-represented: about 4% of the library has one in this group of screens.
# MPTP block = mitochondrial permeability transition pore inhibitors, primary screen, biochemical, isolated mouse mitochondria, absorbance | Ca2+ swelling absorbance, 30 min | inhibition, % at 10 µM | hit rate 1.4% among 360,000 | AID 602449, 2012;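 active = inhibition of 50% or more, scaled per plate between neutral and stimulator controls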;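 note: 0% = DMSO wells given calcium and 100% = 1 mM EGTA wells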
# TAAR1 ag = human TAAR1 agonists, primary screen, Fluo-8 calcium fluorescence, CHO RD-HGA16 cells; activation, % at 3 µM; vehicle wells 0%, saturating PEA agonist 100%; hit rate 0.99% among 360,000;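 active = activation above the mean activation of all test compounds in the run plus 3 SD, cut at about 38% in these data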
# Target sequence (Q96RJ0 whole entry, looked up): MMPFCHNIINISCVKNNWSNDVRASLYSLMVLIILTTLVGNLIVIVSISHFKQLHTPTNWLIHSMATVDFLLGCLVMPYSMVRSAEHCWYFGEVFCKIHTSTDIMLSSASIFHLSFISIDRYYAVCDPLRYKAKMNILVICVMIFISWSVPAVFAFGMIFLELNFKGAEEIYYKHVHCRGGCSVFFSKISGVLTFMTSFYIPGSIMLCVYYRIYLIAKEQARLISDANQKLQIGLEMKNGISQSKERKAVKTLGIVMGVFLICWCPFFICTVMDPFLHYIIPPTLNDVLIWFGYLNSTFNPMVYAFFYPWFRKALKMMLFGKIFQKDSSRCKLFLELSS
#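 System: CHO-derived RD-HGA16 cells with stable Gα16 and human TAAR1. Times: 17-24 h plating, Fluo-8 75 min 37 °C, 30 min RT. Measured by: calcium-sensitive Fluo-8 signal, excitation 470-495, emission 515-575 nm. Read-out basis: % activation relative to PEA EC100 response. Control set: DMSO and PEA EC100. Repeats: no replicates (n 1).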
# TAAR1 antag = human TAAR1 antagonists, primary screen, Fluo-8 calcium fluorescence, CHO RD-HGA16 cells; inhibition, % at 3 µM; Trace amine-associated receptor 1 (Homo sapiens), Q96RJ0; antagonist; hit rate 1.5% among 360,000;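 active = inhibition above a per-plate cutoff, the mean inhibition of test compounds on that plate plus 3 SD, cut at about 49% in these data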;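 note: 0% = DMSO plus EC80 beta-PEA response and 100% = DMSO alone without agonist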
#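 Test system: hTAAR1-expressing CHO RD-HGA16 cells, Gα16-coupled; Probe or stimulus: EC80 β-phenethylamine stimulus; Compound dosing: single nominal final test compound concentration of 3 µM; Timing: 140 s kinetic read after compound, 140 s after agonist; Signal: Fluo-8 calcium-sensitive fluorescence; Measure: % inhibition of agonist calcium response; Controls: DMSO and EC80 PEA controls.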
# GPR7 antagonist = GPR7 receptor antagonists, primary screen, cell-based, fluorescence, single concentration. inhibition, % at 4.4 µM. hit rate 1.1% among 290,000. GPR7-expressing cells, fluorescence antagonist assay; in the data active = inhibition above about 16%, passing the limit was not always enough;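 note: cells stimulated with the agonist NPW; 0% = agonist with vehicle and 100% = vehicle without agonist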
# Target sequence (P48145 whole entry, looked up): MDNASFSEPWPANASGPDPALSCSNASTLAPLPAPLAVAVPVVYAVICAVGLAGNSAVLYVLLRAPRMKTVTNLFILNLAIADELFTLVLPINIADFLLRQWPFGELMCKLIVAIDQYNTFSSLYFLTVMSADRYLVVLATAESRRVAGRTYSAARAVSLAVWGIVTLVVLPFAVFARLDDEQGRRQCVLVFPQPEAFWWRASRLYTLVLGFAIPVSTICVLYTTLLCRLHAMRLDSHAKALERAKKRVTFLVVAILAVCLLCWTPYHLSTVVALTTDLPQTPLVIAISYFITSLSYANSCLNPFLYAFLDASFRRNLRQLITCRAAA
# DAGLB inhibitor = DAGLB lipase inhibitors, primary screen, biochemical, fluorescence, HTS; hit rate 0.059% among 340,000; Diacylglycerol lipase-beta (Homo sapiens), Q8NCG7; HEK293T DAGLB membrane lysate, EnzChek fluorogenic substrate; inhibition, % at 5.17 µM; in the data active = inhibition above about 34%;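 note: 0% = enzyme with vehicle and 100% = wells lacking enzyme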
# TAAR1 nonsel count = nonselective antagonists in TAAR1 counter-screen cells, counter-screen for hTAAR1 antagonist project, cell-based, fluorescence, calcium; shares compounds with TAAR1 antag; counterscreen cell line, antagonist mode; inhibition, % at 3 µM; hit rate 77% among 2,400; in the data active = inhibition above about 22%;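 note: CHO-Ga16 host cells stimulated with ATP at an EC80 level; 0% = agonist EC80 plus vehicle and 100% = vehicle without agonist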
# TAAR1 ant conf = human TAAR1 antagonists, retest of hits, confirmation, cell-based, fluorescence. shares compounds with TAAR1 antag. TAAR1-expressing cells, fluorescence antagonist read-out. inhibition, % at 3 µM. hit rate 40% among 2,400. AID 651785, 2012; in the data active = inhibition above about 49%;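 note: CHO-Ga16 host cells challenged with agonist PEA near its EC80; 0% = agonist at EC80 plus vehicle and 100% = vehicle with no agonist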
# Ga16 ag counter = calcium activation in Ga16-expressing cells, counter-screen for TAAR1 antagonist project, cell-based, fluorescence. shares compounds with TAAR1 antag. agonist counterscreen. activation, % at 3 µM. hit rate 18% among 2,400; in the data active = activation above about 12%;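 note: 0% = vehicle wells and 100% = saturating stimulus response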
# TAAR1 ag count = TAAR1 activation by candidate antagonists – cell-based, fluorescence, counter-screen for TAAR1 antagonist project; hit rate 2% among 2,400; activation, % at 3 µM; shares compounds with TAAR1 antag; hTAAR1 cell line, agonist mode; AID 651955, 2012; in the data active = activation above about 37%;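 note: CHO cells stably expressing TAAR1 with calcium dye readout; 0% = DMSO vehicle and 100% = full agonist response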
# An asterisk follows results filed as active; · = no result given.
SMILES,MPTP block,TAAR1 ag,TAAR1 antag,GPR7 antagonist,DAGLB inhibitor,TAAR1 nonsel count,TAAR1 ant conf,Ga16 ag counter,TAAR1 ag count
CCCCn1c(N)c(N(CC(C)C)C(=O)CSc2nnc(-c3ccc(Cl)cc3)o2)c(=O)[nH]c1=O,0,5,-2,·,1,·,·,·,·
CC1(C(=O)NS(=O)(=O)c2cccc(OC(F)F)c2)CCN1C(=O)Cc1ccsc1 (centres undefined),0,1,6,·,·,·,·,·,·
CCc1cc2c(COC(=O)c3cccc(NS(C)(=O)=O)c3)cc(=O)oc2cc1O,1,4,65*,-43,2,33*,39,4,2
CCO[C@@H]1OC(C(=O)NCc2ccccc2)=C[C@H](c2coc3ccccc3c2=O)[C@H]1CCCO,-1,10,50*,-9,-1,11,24,3,6
COc1cc(/C=N/Nc2nc(Nc3ccccc3)nc(-n3nc(C)cc3C)n2)cc(OC)c1OC,0,6,64*,-11,0,24*,38,6,7
CC(C)COc1cccc(C(=O)N(CC(=O)Nc2ccccc2C(F)(F)F)Cc2ccco2)c1,-1,9,61*,·,-5,18,41,6,9
CCCCn1nc(C(=O)NC2CCCCC2)c2ccccc2c1=O,-2,7,-33,·,-4,·,·,·,·
COc1ccc(/C=N/Nc2ccc([N+](=O)[O-])cc2)cc1Cn1cc([N+](=O)[O-])cn1,3,10,55*,6,9,26*,28,6,4
O=C(Nc1cnn(Cc2ccc(Cl)cc2)c1)c1ccc([N+](=O)[O-])cc1,2,21,13,5,2,·,·,·,·
Cc1ccc(C)c(N2CCN(C(=O)CCc3nc(-c4cccc(Br)c4)no3)CC2)c1,0,-1,-7,·,-6,·,·,·,·
COc1ccccc1CCC(=O)OCC(=O)c1c(N)n(CC(C)C)c(=O)n(C)c1=O,2,10,20,·,3,·,·,·,·
Nc1ccn([C@@H]2O[C@H](CNCc3cccc(OC4CCCC4)c3)[C@@H](O)[C@H]2O)c(=O)n1,0,0,8,·,2,·,·,·,·
O=C1CCCCC1C(Nc1ccc(Cl)cc1)c1ccccc1 (centres undefined),-3,11,68*,-22,-5,13,45,7,10
COc1ccc(C2CC(=O)C(c3ccccc3C)=CN2Cc2ccccc2)cc1 (centres undefined),·,7,56*,·,·,21,36,4,3
COC(=O)C1=C(C)N(C)C(=NCC2CC2)NC1c1ccc(F)cc1 (centres undefined),·,0,-1,·,·,·,·,·,·
C=CCC[C@@H](Cc1ccc(F)cc1)C(=O)OC[C@H]1CCCN1C(=O)[C@@H](CC=C)CC(=O)N[C@H](CO)Cc1ccccc1,2,18,67*,·,-5,29*,53*,7,7
Cc1cc(C)c(S(=O)(=O)N2CCCOC2CNC(=O)C(=O)NCCc2c[nH]c3ccccc23)c(C)c1 (centres undefined),3,32,75*,-3,7,52*,68*,18*,24
Cc1ccc(C(C(=O)NCC2CCCO2)N(Cc2ccccc2)C(=O)c2ccc(-c3ccccc3)[nH]2)o1 (centres undefined),18,9,67*,-10,1,31*,42,8,14
O=C(Cc1c[nH]c2ccccc12)Nc1ccc(Nc2cccnc2)c(-c2cccc(Cl)c2)c1,·,12,72*,·,·,29*,45,7,4
O=C(N[C@H](Cc1ccccc1)C(=O)NC1CCCCC1)[C@H]1O[C@@H](n2ccc(=O)[nH]c2=O)[C@H](O)[C@@H]1O,·,2,-4,·,·,·,·,·,·
CN1CCCN(C(=O)c2ccc(Cl)s2)CC1,0,6,-28,-15,-2,·,·,·,·
CN(CC(=O)Nc1cccc(F)c1)C(=O)c1cn(-c2ccccc2)nc1-c1cccs1,2,8,65*,-3,-5,32*,40,7,6
O=c1cc(CSc2ccc(Cl)cc2)nc(-c2ccccn2)[nH]1,-2,4,27,14,3,·,·,·,·
CN(C(=O)c1cccc(Nc2ccc(-c3ccc4c(c3)OCCO4)nn2)c1)C1CCCCC1,-3,13,54*,-10,-1,13,31,5,15
C=C(C)C(O)CC/C(C)=C/Cc1c(O)ccc(C(=O)/C=C/c2ccc(O)cc2)c1O (centres undefined),3,9,70*,·,-1,29*,29,7,7
SMILES,MPTP block,TAAR1 ag,TAAR1 antag,GPR7 antagonist,DAGLB inhibitor,TAAR1 nonsel count,TAAR1 ant conf,Ga16 ag counter,TAAR1 ag count
COc1ccc(C(=O)Cn2c(NCCCO)nc3ccccc32)cc1,-1,5,-8,·,0,·,·,·,·
CO[C@@H]1[C@H](O)CC[C@]2(O)CN(c3ccccc3)[C@](C)([C@H](O)CC=C(C)C)[C@@H]12,·,6,-29,·,·,·,·,·,·
COC(=O)c1ccc(COc2cccn3c(N(C)C(=O)CCC4CCCC4)c(C)nc23)cc1,2,4,68*,·,·,34*,55*,7,12
COc1cc(/C=N/Nc2nc(-c3ccc(S(=O)(=O)N(C)C)cc3)cs2)ccc1O,8,17,69*,-2,-2,30*,43,11,13
COc1ccc(C(=O)C2CCCN(Cc3cc(C)c(O)c(C)c3)C2)c(OC)c1 (centres undefined),1,0,1,-9,-1,·,·,·,·
CCc1nc2c(OCC(=O)c3ccc(F)cc3)cccn2c1N(C)C(=O)C(C)C,0,2,-11,·,·,·,·,·,·
Cc1cccc(OCC(=O)NNC(=O)C2CCN(c3ncnc4sc(C)c(C)c34)CC2)c1,-1,19,75*,·,2,36*,52*,11,20
CCC(C)c1ccc(O)c(NC(=S)NC(=O)c2cccs2)c1 (centres undefined),3,7,23,·,-5,·,·,·,·
CCN=C(NCC)SC1CC(=O)N(c2ccc(OCC)cc2)C1=O (centres undefined),0,16,86*,-21,-2,28*,51*,11,11
Cc1c(C(=O)Nc2ccc(F)cc2)oc2ccc(S(=O)(=O)N3CCC4(CC3)OCCO4)cc12,-4,24,62*,-11,-5,40*,50*,12*,9
COc1cc(-c2nc(C(=O)NCC3CCCO3)cc3c2[nH]c2ccccc23)cc(OC)c1OC (centres undefined),0,6,61*,-2,-4,28*,40,6,4
Nc1cc(Cl)nc(N/N=C/c2c(O)ccc3ccccc23)n1,-1,3,16,2,3,·,·,·,·
Cc1nc(NCc2ccco2)c2cn[nH]c2n1,0,0,8,·,-2,·,·,·,·
